Measured values: BindingDB's records for doi:10.1021/jm00107a020 (Pfizer, 1991)

Target: Aldo-keto reductase family 1 member B1 (Homo sapiens, UniProt P15121)
Experiment: In vitro inhibition of human placental aldose reductase.
Summary of the method: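 Human placental aldose reductase, partly purified (placentae homogenized in 0.1 M K phosphate pH 7.0 with 5 mM 2-mercaptoethanol, spun 33000g, peak fractions pooled). Assay in 50 mM K phosphate pH 7.1 with 0.4 M ammonium sulfate, 0.067 mM NADPH, 1.0 mM DL-glyceraldehyde; enzyme set to 4 milliunits; NADPH oxidation at 340 nm, 25 °C, 10 min. IC50 by log linear regression.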

Compound	IC50
CCOC(=O)C1CN(Cc2ccccc2Cl)C(=O)C1=O (configuration not stated)	2300 nM
CCOC(=O)C1CN(Cc2cccc3ccccc23)C(=O)C1=O (configuration not stated)	2300 nM
